Measurements from different studies.
Compare with care: the assays were run in different laboratories.
Target: Interleukin-1 receptor-associated kinase 1 (IRAK1, Homo sapiens, UniProt P51617)

`O=C(Nc1c[nH]nc1C(=O)NC1CCNCC1)c1cc(F)cc(F)c1` gave a remaining binding of 95% (binding; competition with immobilised ligand; 1 µM).
`C[C@@H]1CCN(c2nccc(-c3cnn4ncccc34)n2)C1` has a remaining binding of 98% (binding; 1 µM).
With `CCC(=O)N[C@@H]1CC[C@H](C(=O)N(C)c2ccc(-c3nc4ccccc4o3)cc2)C1` the remaining binding was 100% (cell-free assay; competition with immobilised ligand; 1 µM).
`Cc1cnn2ncc(-c3ccnc(N(C)C)n3)c2c1` gave a remaining binding of 100% (binding; 1 µM).
The remaining binding of `O=C(c1ccc(Nc2nccc(-c3cc4ccccc4s3)n2)cc1)N1CCC(N2CCCC2)CC1` is reported as 3.2% (binding; competition with immobilised ligand; 1 µM).
With `CC1CCCN1c1nccc(-c2cnn3ncccc23)n1` (stereo not drawn) the remaining binding was 85% (binding; 1 µM).
The remaining binding of `Cc1c(NC(=O)c2cc(C(N)=O)nc3cc(F)ccc23)c(C(F)(F)F)nn1Cc1ccc(C(C)(C)C)cc1` is reported as 100% (cell-free assay; competition with immobilised ligand; 1 µM).
The remaining binding of `O=C(NCCCN1CCOCC1)c1ccc(Nc2ncc(Cl)c(-c3ccc(Cl)s3)n2)cc1` is reported as 0.15% (binding; competition with immobilised ligand; 1 µM).
`C[C@H](c1cccc(C#N)c1)n1cc(Cl)cc(C(N)=O)c1=N` has a remaining binding of 71% (cell-free assay; competition with immobilised ligand; 1 µM).
`COc1ncc2cc3ccccc3nc2c1C#N` has a remaining binding of 92% (cell-free assay; competition with immobilised ligand; 5 µM).
`N[C@@H]1CCN(c2nccc(-c3cnn4ncccc34)n2)C1` has a remaining binding of 100% (binding; 1 µM).
With `N#CC1(c2ccccn2)CCN(Cc2cc(C(=O)N3CCCC3)c(=O)n3ccccc23)CC1` the remaining binding was 100% (cell-free assay; competition with immobilised ligand; 1 µM).
With `C[C@@H](c1ccc(-n2cnc3c(N)ncnc32)cc1)N1CCc2nn(C)c(Cc3ccccc3)c2C1=O` the remaining binding was 69% (binding; competition with immobilised ligand; 0.1 µM).
`CN(c1ccnc(CNc2nc(Nc3ccc4c(c3)CC(=O)N4)ncc2C(F)(F)F)n1)S(C)(=O)=O` gave a remaining binding of 13% (cell-free assay; competition with immobilised ligand; 1 µM).
With `FC(F)(F)Oc1cccc(-c2cnc3ccc(-c4ccncc4)nn23)c1` the remaining binding was 10% (cell-free assay; competition with immobilised ligand; 5 µM).
`CN(CCCC(F)(F)F)c1nccc(-c2cnn3ncccc23)n1` has a remaining binding of 100% (binding; 1 µM).
`Cc1nccc(COC(=O)N2C[C@@H]3[C@@H](CNC(=O)c4ccc5[nH]nnc5c4)[C@@H]3C2)n1` has a remaining binding of 81% (cell-free assay; competition with immobilised ligand; 1 µM).
`CNC(=O)[C@@H]1CC[C@@H](n2c(-c3ccc4cnccc4c3)nc3ccc(C(=O)NCc4cccc(C(N)=O)c4)cc32)C1` has a remaining binding of 100% (binding; competition with immobilised ligand; 1 µM).
With `C=CC(=O)N1CCC(C(=O)NCC(=O)N2CCN(c3nc(-c4cnc(N)nc4C(F)F)nc(N4CCOCC4)n3)CC2)CC1` the remaining binding was 100% (binding; competition with immobilised ligand; 1 µM).
The remaining binding of `CN(c1nccc(-c2cnn3ncccc23)n1)C1CC1` is reported as 100% (binding; 1 µM).
`O=C(c1ccc(Nc2ncc(Cl)c(-c3ccc(Cl)s3)n2)cc1)N1CCC(N2CCCC2)CC1` gave a remaining binding of 0.05% (binding; competition with immobilised ligand; 1 µM).
